For one test, the target named is T1, B1 bradykinin receptor (Homo sapiens, UniProt P46663).
T1 sequence (P46663 whole entry): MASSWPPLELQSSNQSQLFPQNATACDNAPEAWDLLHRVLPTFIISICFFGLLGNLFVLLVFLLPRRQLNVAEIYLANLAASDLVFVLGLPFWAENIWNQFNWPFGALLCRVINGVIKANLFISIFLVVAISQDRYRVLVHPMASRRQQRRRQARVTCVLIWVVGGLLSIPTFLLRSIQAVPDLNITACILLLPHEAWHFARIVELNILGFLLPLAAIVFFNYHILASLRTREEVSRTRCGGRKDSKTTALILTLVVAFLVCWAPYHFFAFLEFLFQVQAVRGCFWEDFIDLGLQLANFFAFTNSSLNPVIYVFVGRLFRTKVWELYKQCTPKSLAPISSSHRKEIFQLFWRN
As to the kind of experiment: Ability to bind to human cloned B1 receptor in competition binding experiments with [3H][des-Arg10,Leu9]-Kallidin. In short, it runs like this: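 Membranes from stably transfected human embryonic kidney 293 cells expressing the human B1 receptor were used. Cells were scraped into 25 mM TES pH 7.4 with 1 mM 1,10-phenanthroline, 140 µg/mL bacitracin and 0.1% BSA, and membranes were spun at 40000g for 15 min. Incubation was with 1 nM [3H][des-Arg10,Leu9]-kallidin for 60 min. Nonspecific binding was taken with 10 µM [des-Arg10,Leu9]-kallidin. Bound label was collected by filtration on PEI-soaked GF/B filters and counted by scintillation.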

For a further test, the target named is T2, B2 bradykinin receptor (Homo sapiens, UniProt P30411).
T2 sequence (P30411 whole entry): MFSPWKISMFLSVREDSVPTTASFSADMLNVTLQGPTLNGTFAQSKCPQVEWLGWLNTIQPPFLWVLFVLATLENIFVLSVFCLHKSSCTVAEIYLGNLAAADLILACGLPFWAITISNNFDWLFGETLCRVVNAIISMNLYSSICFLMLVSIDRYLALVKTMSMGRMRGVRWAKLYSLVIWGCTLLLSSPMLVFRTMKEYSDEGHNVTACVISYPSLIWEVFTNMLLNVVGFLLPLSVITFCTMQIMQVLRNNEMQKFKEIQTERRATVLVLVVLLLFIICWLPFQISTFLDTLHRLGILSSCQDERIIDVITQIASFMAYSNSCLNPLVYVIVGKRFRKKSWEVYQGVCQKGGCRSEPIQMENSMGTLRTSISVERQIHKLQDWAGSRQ
As to the kind of experiment: Ability to bind to human cloned B2 receptor in competition binding experiments with [3H]- bradykinin. The method in brief:
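Membranes were prepared from stably transfected CHO cells expressing the human B2 receptor. Cells were scraped into 20 mM TES pH 6.8 with 1 mM 1,10-phenanthroline, 140 µg/mL bacitracin and 0.1% BSA, and membranes were spun at 40000g for 15 min. Bound label was filtered on PEI-soaked GF/B filters, washed with ice-cold buffer and counted.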

For test [1], the species on record is Homo sapiens. As to the kind of experiment: Inhibition of contraction of human umbilical vein (HUV) induced by different concentrations of bradykinin was determined. It counts as functional. To be noted: for Kb: read-out: pA2 (converted). In short, it runs like this:
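Human umbilical vein rings (3–4 mm) were mounted in Krebs organ baths at 37 °C with 95% O2/5% CO2. Captopril (10 µM), DL-thiorphan (1 µM), mepyramine (1 µM), atropine (1 µM), indomethacin (3 µM), NG-nitro-L-arginine (30 µM) and nifedipine (0.1 µM) were added. […] Means are of at least 3 experiments.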

For test [2], the species on record is Homo sapiens. The test is described as follows: Ability to inhibit contraction of human umbilical vein (HUV) induced by [des-Arg10]-Kallidin was determined. It counts as functional. To be noted: read-out: pA2 (converted). In short, it runs like this:
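Human umbilical vein rings (3–4 mm) were kept overnight at 37 °C in Krebs with penicillin/streptomycin under 95% O2/5% CO2 to induce B1. They were then set in organ baths at 37 °C with captopril, thiorphan, mepyramine, atropine, indomethacin, NG-nitro-L-arginine and nifedipine added. [des-Arg10]-kallidin concentration-response curves were run 30 min later, with antagonist or vehicle added 15 min before. Means are of at least 3 experiments.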

*1 amine or outer side, *2 acyl side, *3 side chain or, on linkers, in order; H or OH if unused. Where a SMILES comes first, the peptide text is derived from it. [ ]: non-standard residue; d: D form. The star is where a group is joined. X2 = O=C(O)CN1C(=O)[C@H](N*)CSc2ccccc21; X1 = O=C([C@@H]1CC(O)CN1[*:1])[*:2]; Igl = N[C@H](C(=O)O)C1Cc2ccccc2C1; Hyp = O=C(O)[C@@H]1C[C@@H](O)CN1; 2Thi = N[C@@H](Cc1cccs1)C(=O)O

For the molecule `NC(N)=NCCC[C@@H](N)C(=O)N[C@@H](CCCN=C(N)N)C(=O)N1CCC[C@H]1C(=O)N1CC(O)C[C@H]1C(=O)NCC(=O)N[C@H](C(=O)N[C@@H](CO)C(=O)N[C@@H]1CSc2ccccc2N(CC(=O)O)C1=O)C1Cc2ccccc2C1` (some centres undefined), the Ki on B1 bradykinin receptor is 5.6 nM; at B2 bradykinin receptor, 325 nM. Moreover, the Kb in the test listed under Homo sapiens [1] is above 10000 nM.

Regarding `CC(C)C[C@H](NC(=O)[C@@H]1CCCN1C(=O)[C@H](CO)NC(=O)[C@H](Cc1ccccc1)NC(=O)CNC(=O)[C@@H]1CCCN1C(=O)[C@@H]1CCCN1C(=O)[C@H](CCCN=C(N)N)NC(=O)[C@@H](N)CCCCN)C(=O)O`, the Kb in the test listed under Homo sapiens [2] was 12.6 nM; in the test filed under Homo sapiens [1], above 10000 nM. The molecule also returned a Ki on B2 bradykinin receptor above 1000 nM.

Consider `NC(N)=NCCC[C@@H](N)C(=O)N[C@@H](CCCN=C(N)N)C(=O)N1CCC[C@H]1C(=O)N1C[C@H](O)C[C@H]1C(=O)NCC(=O)N[C@@H](Cc1cccs1)C(=O)N[C@@H](CO)C(=O)N1Cc2ccccc2C[C@@H]1C(=O)N1[C@H](C(=O)O)C[C@@H]2CCCC[C@@H]21`, for which the Kb is 31.6 nM in the test filed under Homo sapiens [2] and above 10000 nM in the test filed under Homo sapiens [1]. The molecule further yielded a Ki at B1 bradykinin receptor of 24 nM.

As for `NC(N)=NCCC[C@@H](N)C(=O)N[C@@H](CCCN=C(N)N)C(=O)N1CCC[C@H]1C(=O)N1C[C@H](O)C[C@H]1C(=O)NCC(=O)N[C@@H](Cc1cccs1)C(=O)N[C@@H](CO)C(=O)N1Cc2ccccc2C[C@@H]1C(=O)N1[C@H](C(=O)N[C@@H](CCCN=C(N)N)C(=O)O)C[C@@H]2CCCC[C@@H]21`, in the test filed under Homo sapiens [2], the Kb is above 10000 nM. For the same molecule, on B1 bradykinin receptor, the Ki was above 1000 nM.

As for `N=C(N)NCCC[C@@H](N)C(=O)N[C@@H](CCCNC(=N)N)C(=O)N1CCC[C@H]1C(=O)N1CC(O)C[C@H]1C(=O)NCC(=O)N[C@@H](Cc1cccs1)C(=O)N[C@@H](CO)C(=O)N[C@@H]1CSc2ccccc2N(CC(=O)O)C1=O` (some centres undefined), the Ki on B1 bradykinin receptor is 83 nM; on B2 bradykinin receptor, 4.4 nM.

Regarding `CC(C)C[C@H](NC(=O)[C@@H]1CCCN1C(=O)[C@H](CO)NC(=O)[C@H](Cc1ccccc1)NC(=O)CNC(=O)[C@@H]1CCCN1C(=O)[C@@H]1CCCN1C(=O)[C@@H](N)CCCN=C(N)N)C(=O)O`, the Kb in the test listed under Homo sapiens [2] is 398 nM; in the test listed under Homo sapiens [1], above 10000 nM. Moreover, on B2 bradykinin receptor, the Ki is above 1000 nM.

For `NCCCC[C@H](NC(=O)[C@@H](N)CCCCN)C(=O)N[C@@H](CCCN=C(N)N)C(=O)N1CCC[C@H]1C(=O)N1CC(O)C[C@H]1C(=O)NCC(=O)N[C@H](C(=O)N[C@@H](CO)C(=O)N[C@@H]1CSc2ccccc2N(CC(=O)O)C1=O)C1Cc2ccccc2C1` (some centres undefined) (H-KKRP[X1]G[Igl]S-X2), the Kb is 3.16 nM in the test filed under Homo sapiens [2] and 3160 nM in the test filed under Homo sapiens [1]. Besides, the Ki on B1 bradykinin receptor came to 0.035 nM; at B2 bradykinin receptor, 62 nM.

`NCCCC[C@H](N)C(=O)N[C@@H](CCCN=C(N)N)C(=O)N1CCC[C@H]1C(=O)N1C[C@H](O)C[C@H]1C(=O)NCC(=O)N[C@H](C(=O)N[C@@H](CO)C(=O)N[C@@H]1CSc2ccccc2N(CC(=O)O)C1=O)C1Cc2ccccc2C1` (H-KRP[Hyp]G[Igl]S-X2): the Kb in the test listed under Homo sapiens [2] is 10 nM; in the test filed under Homo sapiens [1] it was above 10000 nM. Moreover, the inhibition constant Ki at B1 bradykinin receptor was determined as 0.023 nM; at B2 bradykinin receptor it was 9.2 nM.

With `NCCCC[C@H](N)C(=O)N[C@@H](CCCN=C(N)N)C(=O)N1CCC[C@H]1C(=O)N1CC(O)C[C@H]1C(=O)NCC(=O)N[C@@H](Cc1cccs1)C(=O)N[C@@H](CO)C(=O)N[C@@H]1CSc2ccccc2N(CC(=O)O)C1=O` (some centres undefined) (H-KRP[X1]G[2Thi]S-X2) [listing 1 of 2 here], the Kb in the test filed under Homo sapiens [2] is 39.8 nM. Besides, the Ki at B1 bradykinin receptor was determined as 0.22 nM; on B2 bradykinin receptor, 0.4 nM.

Take `NCCCC[C@H](N)C(=O)N[C@@H](CCCN=C(N)N)C(=O)N1CCC[C@H]1C(=O)N1CC(O)C[C@H]1C(=O)NCC(=O)N[C@@H](Cc1cccs1)C(=O)N[C@@H](CO)C(=O)N[C@@H]1CSc2ccccc2N(CC(=O)O)C1=O` (some centres undefined) (H-KRP[X1]G[2Thi]S-X2) [listing 2 of 2 here]: in the test listed under Homo sapiens [1], the pKp turned out to be 4.8.

Turning to H-RPPGFSPFR-OH [BRADYKININ], the pD2 in the test listed under Homo sapiens [1] amounted to 7.9.

By Ki is commonly meant the dissociation constant of the complex between target and ligand, obtained from inhibition or displacement.

The values are drawn from ChEMBL document CHEMBL1133746 (J Med Chem, 2000).
